In publication PMC2886590 (Journal of molecular biology, 2010):

Target: MLL PHD3 finger (Homo sapiens, UniProt Q03164)
Test: NMR titration of histone peptides
Assay type: binding
Conditions: 0.2 mM 15N-labeled PHD3, 12-mer histone tail peptide, 298K
Summary of the method: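 PHD3 finger (residues 1565-1627, wild type or mutant) was expressed as a GST fusion in E. coli BL21(DE3) pLysS grown in 15NH4Cl minimal medium. It was affinity-purified, GST-cleaved, size-exclusion purified and held in 25 mM d11-Tris pH 6.8, 150 mM KCl, 10 mM deuterated DTT and 7% 2H2O. 12-mer histone tail peptides were added stepwise to 0.2 mM protein, and normalized chemical shift changes were tracked in 1H,15N HSQC spectra.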

Sequence of MLL PHD3 finger (Q03164 1565-1627): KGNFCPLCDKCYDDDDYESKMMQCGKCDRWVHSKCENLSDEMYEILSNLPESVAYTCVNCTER

H3K4me3: histone H3 tail peptide trimethylated at lysine 4 (biotinylated residues 1-21; 12-mer for NMR)
exchange regime on NMR time scale: intermediate-to-fast exchange regime
